High-throughput results (PubChem BioAssay)
CHT inh: inhibitors of human choline transporter CHT | High affinity choline transporter 1 (Homo sapiens), Q9GZV3 | CHT-expressing cells, membrane potential dye, choline response; active compounds read low | B-score at 10 µM | 310,000 tested, 0.86% active | AID 488975, 2010;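 active = B-score over 3 SD under the library average, and starting fluorescence ratio not unusually high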;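 note: choline stimulus applied at its EC90 after an EC20 pre-addition; B-score computed on integrated fluorescence ratio after choline addition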
NR2E3 ag-1: NR2E3 agonists in two-hybrid cells, primary screen, cell-based, luminescence, CHO-S, Gal4-NCOR/VP16-NR2E3. Photoreceptor-specific nuclear receptor (Homo sapiens), Q9Y5X4. 360,000 tested, 0.35% active. luciferase. inhibition of corepressor binding, % at 3.98 µM;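 active = inhibition above the mean of all tested compounds plus 3 SD, cut at about 70% in these data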;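 note: 0% = DMSO with NR2E3 transfected cells and 100% = cells lacking NR2E3 construct; higher means lower luciferase signal from less NR2E3 corepressor binding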
Target sequence (Q9Y5X4 whole entry, looked up, the tested form may be a part): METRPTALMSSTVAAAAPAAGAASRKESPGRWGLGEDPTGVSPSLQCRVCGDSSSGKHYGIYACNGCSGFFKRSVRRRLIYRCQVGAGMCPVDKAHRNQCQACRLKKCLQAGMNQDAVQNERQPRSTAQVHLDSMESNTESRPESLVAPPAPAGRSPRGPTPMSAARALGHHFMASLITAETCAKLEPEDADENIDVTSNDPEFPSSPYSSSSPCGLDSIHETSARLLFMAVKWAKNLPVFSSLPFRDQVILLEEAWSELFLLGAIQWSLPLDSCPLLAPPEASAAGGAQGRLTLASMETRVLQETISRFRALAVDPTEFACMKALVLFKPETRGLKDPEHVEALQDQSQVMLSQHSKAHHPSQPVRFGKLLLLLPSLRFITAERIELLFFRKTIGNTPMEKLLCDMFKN
CHT allo act: CHT positive allosteric modulators, primary screen, cell-based, membrane potential dye, choline EC20. CHT-expressing cells; active compounds read high; LV-AA mutant CHT in HEK293 cells. 310,000 tested, 0.49% active. B-score at 10 µM;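 active = initial fluorescence not abnormally high and integrated response B-score, plate-corrected, over 3 SD above library mean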
GalR3 antag: GalR3 antagonists in HEK293 cells, primary screen, cell-based, fluorescence readout; HEK293 GalR3-CNG cAMP membrane potential fluorescence; galR3 body fused to GalR1 C-terminus; inhibition, % at 3 µM; 360,000 tested, 0.44% active; AID 651719, 2012;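 active = inhibition above the screen-wide average plus 3 SD, cut at about 13% in these data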;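 note: forskolin and galanin both at EC90 stimulate the cells; cAMP rise reported by CNG channel membrane potential dye signal; 0% = forskolin plus galanin with DMSO and 100% = forskolin alone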
Target sequence (O60755 1-299 limits assumed): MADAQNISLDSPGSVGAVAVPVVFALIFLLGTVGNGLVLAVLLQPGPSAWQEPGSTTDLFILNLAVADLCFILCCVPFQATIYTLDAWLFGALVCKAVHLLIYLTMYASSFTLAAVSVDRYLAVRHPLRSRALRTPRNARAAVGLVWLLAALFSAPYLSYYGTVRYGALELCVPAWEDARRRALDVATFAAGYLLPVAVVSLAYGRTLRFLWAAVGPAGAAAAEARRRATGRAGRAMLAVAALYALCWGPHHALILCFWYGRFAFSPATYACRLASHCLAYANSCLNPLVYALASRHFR
COUP-TFII inh: NR2F2 transcriptional activity inhibitors, primary screen, cell-based, luciferase reporter, HEK293T, luminescence. COUP transcription factor 2 (Homo sapiens), P24468. HEK293T NGFI-A luciferase reporter. inhibition, % at 8.6 µM. 370,000 tested, 0.7% active. AID 686940, 2013;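 active = inhibition above a per-plate cutoff, mean inhibition of test wells between control levels plus 3 SD, cut at about 38% in these data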;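 note: cells cotransfected with COUP-TFII expression vector driving the NGFI-A reporter; 0% = median of COUP-TF2 test wells and 100% = reporter-only cells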
NR2E3 ag-2: inhibitors of NR2E3-RetCOR corepressor binding, primary screen, NR2E3 agonist project, biochemical, TR-FRET, GST-NR2E3, biotin-RetCOR | inhibition of corepressor binding, % at 4.78 µM | Photoreceptor-specific nuclear receptor (Homo sapiens), Q9Y5X4 | 1536-well | AID 2300, 2010 | 320,000 tested, 0.12% active;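 active = percent inhibition above the cutoff of mean plus 3 SD of all tested compounds, set per screening campaign, cut at about 20% in these data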;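 note: 0% = DMSO wells and 100% = biotin wells as full block of FRET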
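Material: NR2E3–RetCOR corepressor complex / Amount: 1.35 nM GST-NR2E3 / Medium: Tris pH 7.5 / Compound: single nominal compound dose of 4.8 µM / Incubation: 5 h at 4 °C / Technique: TR-FRET, Eu(K)-anti-GST donor, streptavidin-D2 acceptor, ex 340, em 617/671 nm / Read-out basis: percent loss of FRET ratio relative to control wells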
CHT block conf: CHT inhibitors, confirmation, cell-based, membrane potential dye, duplicate; shares compounds with CHT inh; CHT-expressing cells, choline membrane potential dye; LV-to-AA substituted CHT, HEK293 cells; CHT activity remaining % of control (active compounds read low), % at 10 µM; 2,400 tested, 70% active;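 active = choline transporter activity left, mean of duplicates at 10 µM, below buffer-only control mean minus 3 SD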;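 note: depolarization triggered by choline at its EC90 following an EC20 pre-addition; 0% = hemicholinium-3 full block and 100% = buffer-only control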
HEK293 MPD ctr: membrane potential effects in parental HEK293, counter-screen for CHT inhibitor project, cell-based, membrane potential dye; choline response; active = decrease or increase beyond buffer ±3SD; membrane potential ratio readout (active if shifted either direction beyond buffer ±3SD; no single direction) at 10 µM; AID 493222, 2011; 2,400 tested, 4% active; shares compounds with CHT inh;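 note: parental cells lack the transporter so any hit is non-specific; ratio is peak minus trough fluorescence over baseline after EC90 choline challenge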
* marks the source's active call; other numbers are inactive results; i = inactive; . = no result shown. Rows were chosen to be rich in hits. Some 2.3% of all compounds tested hit in one or more screens of this group.

SMILES	CHT inh	NR2E3 ag-1	CHT allo act	GalR3 antag	COUP-TFII inh	NR2E3 ag-2	CHT block conf	HEK293 MPD ctr
N#CCc1ccnc2ccccc12	.	-1	.	-3	6	.	.	.
C#CCCCN([C@@H](CC(C)C)C(=O)OC)S(=O)(=O)c1ccc(F)cc1Br	.	.	.	.	4	.	.	.
COc1cccc(OC)c1NC(=O)OCCN1CCCC12CCC(c1ccccc1)CC2 (stereo not given)	.	.	.	.	-17	.	.	.
Cc1ccc(-n2c(SCC(=O)Nc3ccc(S(=O)(=O)Nc4cc(C)nc(C)n4)cc3)nnc2-c2ccc(C(C)(C)C)cc2)cc1	.	.	.	.	-12	.	.	.
Cc1ccc(Cn2cc(CN3[C@H](Cc4ccccc4)COc4cc(Br)ccc4S3(=O)=O)nn2)cc1	.	.	.	.	-10	.	.	.
COc1ccccc1NC(=S)OCCN1CCCC12CCC(c1ccccc1)CC2 (stereo not given)	.	.	.	.	-4	.	.	.
Cc1cc([N+](=O)[O-])c(NCCCCCCO)c([N+](=O)[O-])c1	-5.4*	-8	i	-2	7	4	38%*	i
CCOC(=O)CSCc1c(C#N)c2ccccc2n1C	-6.8*	-8	i	-5	9	0	i	i
CC(C)=CCC[C@@]1(C(=O)O)[C@H]2CC=C(CO)[C@@H]1CC/C(C)=C/CC/C(C)=C/C2	.	.	.	.	17	.	.	.
Cc1ccc(-c2c[n+](Cc3ccc(Cl)cc3)c3n2CCC3)cc1	i	2	i	2	31	2	.	.
COc1cc(CN(C)Cc2cc(=O)n3ccsc3n2)ccc1OC(F)F	-5.6*	10	i	4	17	-1	59%*	i
CCCCSc1nc2sc3c(c2c(=O)n1-c1ccc(OC)cc1)CCN(C)C3	.	-33	.	-6	20	.	.	.
Cc1ccc(C(=O)O)cc1NC(=S)NC(=O)c1ccc(COc2ccccc2)cc1	-6.5*	-10	i	-5	-15	0	48%*	i
CCS(=O)(=O)Nc1ccc2c(c1)C(=O)N(C)[C@@H]1CC[C@H](CC(=O)NCCCN3CCOCC3)O[C@H]1CO2	.	.	.	.	-25	.	.	.
C=CCSc1nc2ccccc2n1Cc1nnc(-c2cccs2)o1	-6.2*	14	i	-5	6	3	59%*	i
Cc1ccc(-c2csc(NC(=O)c3ccccc3Cl)c2C(=O)O)cc1	-5.9*	-19	i	-2	26	3	66%*	i
COC(=O)c1ccc(N2CCN(CC(=O)c3ccc(C)cc3)CC2)c([N+](=O)[O-])c1	i	-23	i	-6	-20	4	.	.
COc1ccc(OCC(=O)Nc2ccc3oc(-c4ccncc4)nc3c2)cc1	i	-1	i	-1	-46	0	.	.
CC(C)(C)c1ccc(S(=O)(=O)/N=C2\C=C(NS(=O)(=O)c3ccccc3)C(=O)c3ccccc32)cc1	-8.7*	-8	i	-8	22	2	40%*	i
CC(C)(C)OC(=O)NCCc1nnc(SCc2ccc(Cl)cc2)o1	-6.1*	-3	i	4	-1	-2	65%*	i
Cn1c(COc2ccccc2)nnc1SCC(=O)Nc1ccc(S(=O)(=O)Nc2nccs2)cc1	.	.	.	.	9	.	.	.
c1coc(Cn2c(-c3ccco3)nc3ccccc32)c1	-8*	-35	i	-5	2	2	i	-11*
COc1ccc([N+](=O)[O-])cc1NC(=O)C(C)c1ccccc1 (stereo not given)	i	-16	i	-1	10	-3	.	.
O=C(CCC(=O)N1CCN(C2c3ccccc3-c3ccccc32)CC1)Nc1nnc(C(F)(F)F)s1	.	.	.	.	-11	.	.	.
Cc1ccccc1CN1CCCCC(NC(=O)Nc2cccc(F)c2)C1=O (stereo not given)	.	.	.	.	5	.	.	.
SMILES	CHT inh	NR2E3 ag-1	CHT allo act	GalR3 antag	COUP-TFII inh	NR2E3 ag-2	CHT block conf	HEK293 MPD ctr
CCN(CC)c1ccc(C=Nn2c(C)nnc2C)cc1	.	.	.	.	-6	.	.	.
Cc1ccc(C(=O)/C=C/C(=O)O)cc1	-5.8*	36	i	-4	-8	4	26%*	i
O=S(=O)(c1ccc(Cl)cc1)N1CCC(O)(CN2CCN(Cc3ccccc3)CC2)CC1	i	10	i	0	21	4	.	.
CCN(Cc1ccccc1)C(=O)C1C2C=CC3(CN(Cc4ccccc4)C(=O)C13)O2 (stereo not given)	.	.	.	.	-3	.	.	.
Cc1nn(Cc2ccccc2Cl)c(C)c1NC(=O)c1noc2c1CCCCC2	-5.7*	-2	i	-5	9	0	41%*	i
Cc1ccccc1-n1nnnc1Sc1nnnn1-c1ccccc1	-5*	16	i	-5	-7	2	64%*	i
Cc1onc(-c2ccccc2Cl)c1C(=O)Nc1nnc(-c2ccc(F)cc2)s1	i	9	i	.	-4	5	.	.
O=C1C2C(C(=O)N1/N=C/c1cc(Br)cc([N+](=O)[O-])c1O)C1C=CC2C12CC2 (stereo not given)	-7.6*	10	i	3	-8	3	43%*	i
CCN(CC)C(=O)CC[C@H]1CC[C@]2(CCCN(Cc3ccccc3)C2)O1	.	.	.	.	-12	.	.	.
C=CCNS(=O)(=O)c1ccc(N2C(=O)c3ccccc3C2=O)cc1	-6.5*	-11	i	-5	-15	3	63%*	i
CC(C)(C)c1ccc(C(=O)Nc2cc(Cl)c(Cl)cc2C(=O)O)cc1	.	.	.	.	0	.	.	.
O=[N+]([O-])c1ccc(Nc2ccccc2O)c2nonc12	-5.9*	-10	i	-4	-10	.	53%*	i
